Each structure is given as a SMILES string. *1 amine or outer side, *2 acyl side, *3 side chain or, on linkers, in order; H or OH if unused. Where a SMILES comes first, the peptide text is derived from it. Bridges are numbered along the chain shown (N, C = ends). [ ]: non-standard residue; d: D form. Cys(O)(CH2CO) = O=C([C@H](C[S+]([O-])CC(=O)[*:3])N[*:1])[*:2]; X1 = C[C@@H](O)[C@@H](C(=O)[*:2])N(c1cccc(CC[*:3])c1)[*:1]

Integrin alpha-IIb/beta-3, sequence (P05106 27-788 limits assumed): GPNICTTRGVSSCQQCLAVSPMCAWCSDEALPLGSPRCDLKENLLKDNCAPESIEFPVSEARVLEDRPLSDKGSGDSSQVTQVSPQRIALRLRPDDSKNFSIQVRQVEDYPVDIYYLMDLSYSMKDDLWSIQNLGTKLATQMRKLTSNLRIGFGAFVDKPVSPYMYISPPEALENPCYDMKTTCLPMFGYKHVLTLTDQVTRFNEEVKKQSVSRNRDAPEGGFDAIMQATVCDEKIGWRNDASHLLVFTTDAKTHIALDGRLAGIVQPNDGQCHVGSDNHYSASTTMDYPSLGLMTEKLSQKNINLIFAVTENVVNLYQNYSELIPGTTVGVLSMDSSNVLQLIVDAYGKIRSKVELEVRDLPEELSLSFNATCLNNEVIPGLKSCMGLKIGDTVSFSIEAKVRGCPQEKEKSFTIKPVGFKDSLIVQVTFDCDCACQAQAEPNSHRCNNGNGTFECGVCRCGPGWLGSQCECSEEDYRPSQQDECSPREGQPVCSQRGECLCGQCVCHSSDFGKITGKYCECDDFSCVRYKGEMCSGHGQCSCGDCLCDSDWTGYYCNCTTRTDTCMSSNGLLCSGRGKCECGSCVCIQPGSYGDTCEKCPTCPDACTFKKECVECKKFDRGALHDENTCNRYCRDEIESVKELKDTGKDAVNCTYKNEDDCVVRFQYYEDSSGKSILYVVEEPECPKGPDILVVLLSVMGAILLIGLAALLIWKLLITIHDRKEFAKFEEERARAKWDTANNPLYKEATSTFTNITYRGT
Integrin alpha-IIb/beta-3, sequence (P08514 32-887 limits assumed): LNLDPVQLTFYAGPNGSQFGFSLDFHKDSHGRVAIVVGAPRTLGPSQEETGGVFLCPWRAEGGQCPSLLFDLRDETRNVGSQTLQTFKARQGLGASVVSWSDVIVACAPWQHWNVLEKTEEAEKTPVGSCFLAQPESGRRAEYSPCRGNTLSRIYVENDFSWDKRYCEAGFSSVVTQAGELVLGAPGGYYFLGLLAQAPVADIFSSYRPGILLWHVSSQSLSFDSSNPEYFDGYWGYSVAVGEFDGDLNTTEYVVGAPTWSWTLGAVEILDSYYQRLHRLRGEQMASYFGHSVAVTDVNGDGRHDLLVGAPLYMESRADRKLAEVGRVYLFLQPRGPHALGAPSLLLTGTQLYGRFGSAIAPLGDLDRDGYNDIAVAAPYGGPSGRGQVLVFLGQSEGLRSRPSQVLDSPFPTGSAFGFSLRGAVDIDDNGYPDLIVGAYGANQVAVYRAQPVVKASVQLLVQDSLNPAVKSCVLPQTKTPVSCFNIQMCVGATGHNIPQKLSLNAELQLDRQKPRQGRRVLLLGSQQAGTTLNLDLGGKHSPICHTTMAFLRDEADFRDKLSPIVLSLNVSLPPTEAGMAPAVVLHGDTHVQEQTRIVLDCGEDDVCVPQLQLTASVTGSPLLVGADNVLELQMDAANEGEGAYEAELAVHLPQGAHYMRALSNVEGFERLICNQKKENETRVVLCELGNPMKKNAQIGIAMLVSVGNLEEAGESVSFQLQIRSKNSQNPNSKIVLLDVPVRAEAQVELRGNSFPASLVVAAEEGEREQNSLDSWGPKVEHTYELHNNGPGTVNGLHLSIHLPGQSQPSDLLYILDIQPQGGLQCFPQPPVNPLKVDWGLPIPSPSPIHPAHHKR
Integrin alpha-IIb/beta-3, sequence (P08514 891-1039 limits assumed): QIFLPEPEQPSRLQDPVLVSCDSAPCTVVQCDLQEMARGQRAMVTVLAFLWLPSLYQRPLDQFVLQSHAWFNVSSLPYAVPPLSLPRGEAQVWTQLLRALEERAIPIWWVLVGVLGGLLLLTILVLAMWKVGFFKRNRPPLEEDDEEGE

This experiment addresses Integrin alpha-IIb/beta-3 (Homo sapiens, UniProt P05106+P08514). Description: The compound was tested for the inhibition of fibrinogen receptor. It is filed as protein-complex assay. In short, it runs like this:
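Solid-phase ELISA: human fibrinogen (10 µg/mL) coated, BSA-blocked; samples plus purified human platelet GPIIbIIIa (40 µg/mL) incubated 1 h at room temperature. Bound receptor detected with anti-GPIIbIIIa antibody AP3 (1 µg/mL, 1 h), then goat anti-mouse HRP (1 h); OPD/H2O2 at pH 5, stopped with H2SO4, absorbance 492-405 nm. IC50 from four-parameter fit; n ≥ 3.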
With `N=C(N)NCCC[C@@H]1NC(=O)[C@H](Cc2ccc(O)cc2)NC(=O)C[S+]([O-])C[C@@H](C(=O)O)NC(=O)[C@H](CC(=O)O)NC(=O)CNC1=O` (stereo in doubt; 70A), the IC50 (commonly the midpoint of a concentration-inhibition curve) is 1.5 nM.

`N=C(N)NCCC[C@@H]1NC(=O)[C@H](Cc2cnc[nH]2)NC(=O)CSC[C@@H](C(=O)O)NC(=O)[C@H](CC(=O)O)NC(=O)CNC1=O` had an IC50 of 3 nM.

With `N=C(N)NCCC[C@@H]1NC(=O)CNC(=O)C(c2ccc(-c3ccccc3)cc2)SC[C@@H](C(=O)O)NC(=O)[C@H](CC(=O)O)NC(=O)CNC1=O` (stereo in doubt; 19A), the midpoint of inhibition, the IC50, lay at 5 nM.

On to `N=C(N)NCCC[C@@H]1NC(=O)CNC(=O)C(c2ccc3ccccc3c2)SC[C@@H](C(=O)O)NC(=O)[C@H](CC(=O)O)NC(=O)CNC1=O` (stereo in doubt; 21A), for which inhibition was half-maximal at 11.5 nM (IC50).

In turn, `N=C(N)NCCC[C@@H]1NC(=O)CNC(=O)[C@H](Cc2ccccc2)SC[C@@H](C(=O)O)NC(=O)[C@H](CC(=O)O)NC(=O)CNC1=O` gave an IC50 of 14 nM.

In the case of `N=C(N)NCCC[C@@H]1NC(=O)CNC(=O)C(c2ccccc2C(F)(F)F)SC[C@@H](C(=O)O)NC(=O)[C@H](CC(=O)O)NC(=O)CNC1=O` (stereo in doubt; 20A), the IC50 amounted to 23 nM.

In turn, `CC(C)C[C@H](NC(=O)[C@H](CC(=O)O)NC(=O)CNC(=O)[C@H](CCCN=C(N)N)NC(=O)CN)C(=O)O` (H-GRGDL-OH) gave an IC50 of 500 nM.

As to `N=C(N)NCCC[C@@H]1NC(=O)[C@@H](CO)NC(=O)CSC[C@@H](C(=O)O)NC(=O)[C@H](CC(=O)O)NC(=O)CNC1=O`, inhibition was half-maximal at 22 nM (IC50). Compared with the last compound, the IC50 is about 23-fold lower.

As for `CC(C)C[C@@H]1NC(=O)CSC[C@@H](C(=O)O)NC(=O)[C@H](CC(=O)O)NC(=O)CNC(=O)[C@H](CCCNC(=N)N)NC1=O`, 3 nM corresponded to half-maximal inhibition (IC50). Against the preceding compound, the IC50 is about 7.3-fold lower.

Take `N=C(N)NCCC[C@@H]1NC(=O)[C@@H](Cc2ccccc2)NC(=O)CSC[C@@H](C(=O)O)NC(=O)[C@H](CC(=O)O)NC(=O)CNC1=O`: it took 35 nM to reach half-maximal inhibition (IC50). This IC50 is about 12-fold higher than that of the compound before.

`NC(N)=NCCC[C@H](N)C(=O)NCC(=O)N[C@@H](CC(=O)O)C(=O)N[C@@H](Cc1ccc(O)cc1)C(=O)O` (H-RGDY-OH) yielded an IC50 of 70 nM.

Take `N=C(N)NCCC[C@@H]1NC(=O)[C@H](Cc2ccccc2)NC(=O)CSC[C@@H](C(=O)O)NC(=O)[C@H](CC(=O)O)NC(=O)CNC1=O`: the IC50 was determined as 7 nM.

`CC(C)C[C@H](NC(=O)[C@H](CC(=O)O)NC(=O)CNC(=O)[C@@H](N)CCCN=C(N)N)C(=O)O` (H-RGDL-OH) had an IC50 of 105 nM.

Regarding `N=C(N)NCCC[C@@H]1NC(=O)[C@@H](Cc2ccc(O)cc2)NC(=O)CS(=O)(=O)C[C@@H](C(=O)O)NC(=O)[C@H](CC(=O)O)NC(=O)CNC1=O`, half-maximal inhibition (IC50) was put at 2.1 nM.

For the compound `N=C(N)NCCC[C@@H]1NC(=O)[C@@H](CC(N)=O)NC(=O)CSC[C@@H](C(=O)O)NC(=O)[C@H](CC(=O)O)NC(=O)CNC1=O` ({CH2CO}-[dN]RGDC-OH; thioether N-5), the IC50 is 35 nM. Against the preceding compound, the IC50 is about 17-fold higher.

In turn, `C[C@@H]1NC(=O)C[S+]([O-])C[C@@H](C(=O)O)NC(=O)[C@H](CC(=O)O)NC(=O)CNC(=O)[C@H](CCCN=C(N)N)NC1=O` (stereo in doubt; 68B) came in with an IC50 of 4.7 nM.

Take `CC(C)(C)C[C@H]1NC(=O)CSC[C@@H](C(=O)O)NC(=O)[C@H](CC(=O)O)NC(=O)CNC(=O)[C@H](CCCN=C(N)N)NC1=O`: inhibition was half-maximal at 22 nM (IC50).

Turning to `CCCC1SC[C@@H](C(=O)O)NC(=O)[C@H](CC(=O)O)NC(=O)CNC(=O)[C@H](CCCNC(=N)N)NC(=O)CNC1=O` (stereo in doubt; 23B), the IC50 was determined as 5.4 nM.

As to `N=C(N)NCCC[C@@H]1NC(=O)[C@@H](Cc2c[nH]c3ccccc23)NC(=O)CSC[C@@H](C(=O)O)NC(=O)[C@H](CC(=O)O)NC(=O)CNC1=O`, the IC50 was determined as 29 nM.

Compound `N=C(N)NCCC[C@@H]1NC(=O)c2cccc(c2)CSC[C@@H](C(=O)O)NC(=O)[C@H](CC(=O)O)NC(=O)CNC1=O` returned an IC50 of 19 nM.

In turn, `CC(C)[C@@H]1NC(=O)CSC[C@@H](C(=O)O)NC(=O)[C@H](CC(=O)O)NC(=O)CNC(=O)[C@H](CCCN=C(N)N)NC1=O` had an IC50 of 2 nM. Against the preceding compound, the IC50 is about 9.5-fold lower.

In the case of `N=C(N)NCCC[C@@H]1NC(=O)[C@@H](CCCCN)NC(=O)CSC[C@@H](C(=O)O)NC(=O)[C@H](CC(=O)O)NC(=O)CNC1=O`, it took 20 nM to reach half-maximal inhibition (IC50).

As for `N=C(N)NCCC[C@@H]1NC(=O)CNC(=O)C(c2cccc3ccccc23)SC[C@@H](C(=O)O)NC(=O)[C@H](CC(=O)O)NC(=O)CNC1=O` (stereo in doubt; 17B), the IC50 was 1.4 nM. Compared with the last compound, the IC50 is about 14-fold lower.

As for `N=C(N)NCCC[C@@H]1NC(=O)CNC(=O)CS(=O)(=O)C[C@@H](C(=O)O)NC(=O)[C@H](CC(=O)O)NC(=O)CNC1=O`, the IC50 is 18 nM.

Regarding `N=C(N)NCCC[C@@H]1NC(=O)[C@H](CCC(=O)O)NC(=O)C[S+]([O-])C[C@@H](C(=O)O)NC(=O)[C@H](CC(=O)O)NC(=O)CNC1=O` (stereo in doubt; 73B), half-maximal inhibition (IC50) required 68 nM.

`N=C(N)NCCC[C@@H]1NC(=O)[C@H](CC(=O)O)NC(=O)CSC[C@@H](C(=O)O)NC(=O)[C@H](CC(=O)O)NC(=O)CNC1=O`: half-maximal inhibition (IC50) required 25 nM.

`N=C(N)NCCC[C@@H]1NC(=O)CNC(=O)C(c2ccc(C(F)(F)F)cc2)SC[C@@H](C(=O)O)NC(=O)[C@H](CC(=O)O)NC(=O)CNC1=O` (stereo in doubt; 22B) came in with an IC50 of 4 nM. Against the preceding compound, the IC50 is about 6.2-fold lower.

As for `N=C(N)NCCC[C@@H]1NC(=O)[C@H](CO)NC(=O)CSC[C@@H](C(=O)O)NC(=O)[C@H](CC(=O)O)NC(=O)CNC1=O`, the IC50 turned out to be 4 nM.

Regarding `N=C(N)NCCC[C@@H]1NC(=O)CSC[C@@H](C(=O)O)NC(=O)[C@H](CC(=O)O)NC(=O)CNC1=O` ({CH2CO}-RGDC-OH; thioether N-4), half-maximal inhibition (IC50) required 132 nM.

Regarding `N=C(N)NCCC[C@@H]1NC(=O)CNC(=O)CSC[C@@H](C(=O)O)NC(=O)[C@H](CC(=O)O)NC(=O)CNC1=O` ({CH2CO}-GRGDC-OH; thioether N-5), the IC50 is 4.2 nM.

The compound `CC(C)C[C@H]1NC(=O)CSC[C@@H](C(=O)O)NC(=O)[C@H](CC(=O)O)NC(=O)CNC(=O)[C@H](CCCNC(=N)N)NC1=O` had an IC50 of 38 nM.

As to `N=C(N)NCCC[C@@H]1NC(=O)[C@@H](CCC(=O)O)NC(=O)CSC[C@@H](C(=O)O)NC(=O)[C@H](CC(=O)O)NC(=O)CNC1=O`, half-maximal inhibition (IC50) was put at 260 nM.

On to `N=C(N)NCCC[C@@H]1NC(=O)CNC(=O)C(c2ccc(C(F)(F)F)cc2)SC[C@@H](C(=O)O)NC(=O)[C@H](CC(=O)O)NC(=O)CNC1=O` (stereo in doubt; 22A), for which the midpoint of inhibition, the IC50, lay at 180 nM.

The compound `C[C@@H]1NC(=O)C[S+]([O-])C[C@@H](C(=O)O)NC(=O)[C@H](CC(=O)O)NC(=O)CNC(=O)[C@H](CCCN=C(N)N)NC1=O` (stereo in doubt; 68A) gave an IC50 of 1.6 nM.

`N=C(N)NCCC[C@@H]1NC(=O)[C@H](CC(N)=O)NC(=O)C[S+]([O-])C[C@@H](C(=O)O)NC(=O)[C@H](CC(=O)O)NC(=O)CNC1=O` (stereo in doubt; 67A): the IC50 is 6 nM. Against the preceding compound, the IC50 is about 3.8-fold higher.

`C[C@@H](O)[C@@H]1NC(=O)C[S+]([O-])C[C@@H](C(=O)O)NC(=O)[C@H](CC(=O)O)NC(=O)CNC(=O)[C@H](CCCN=C(N)N)NC1=O` (stereo in doubt; 71A) yielded an IC50 of 1.8 nM.

Take `N=C(N)NCCC[C@@H]1NC(=O)CNC(=O)C(c2cccc3ccccc23)SC[C@@H](C(=O)O)NC(=O)[C@H](CC(=O)O)NC(=O)CNC1=O` (stereo in doubt; 17A): half-maximal inhibition (IC50) was put at 5.3 nM. Compared with the last compound, the IC50 is about 2.9-fold higher.

Consider `N=C(N)NCCC[C@@H]1NC(=O)[C@H](CC(N)=O)NC(=O)C[S+]([O-])C[C@@H](C(=O)O)NC(=O)[C@H](CC(=O)O)NC(=O)CNC1=O` (stereo in doubt; 67B), for which the IC50 is 5.3 nM.

For the compound `C[C@@H](O)[C@@H]1Nc2cccc(c2)CCSC[C@@H](C(=O)O)NC(=O)[C@H](CC(=O)O)NC(=O)CNC(=O)[C@H](CCCN=C(N)N)NC1=O` (H-[X1]RGDC-OH; thioether 1-5), inhibition was half-maximal at 1.7 nM (IC50).

`NCC(=O)N[C@@H](CCCN=C(N)N)C(=O)NCC(=O)N[C@@H](CC(=O)O)C(=O)N[C@@H](CC(=O)O)C(=O)O` (H-GRGDD-OH) yielded an IC50 of 231 nM.

`N=C(N)NCCC[C@@H]1NC(=O)[C@H](Cc2ccc(O)cc2)NC(=O)C[S+]([O-])C[C@@H](C(N)=O)NC(=O)[C@H](CC(=O)O)NC(=O)CNC1=O` (stereo not given in full) (YRGD[Cys(O)(CH2CO)]-NH2; lactam N-5): the IC50 worked out at 4.5 nM.

Compound `N=C(N)NCCC[C@@H]1NC(=O)[C@H](Cc2c[nH]c3ccccc23)NC(=O)CSC[C@@H](C(=O)O)NC(=O)[C@H](CC(=O)O)NC(=O)CNC1=O` showed an IC50 of 4 nM.

`C[C@@H](O)[C@@H]1NC(=O)CSC[C@@H](C(=O)O)NC(=O)[C@H](CC(=O)O)NC(=O)CNC(=O)[C@H](CCCN=C(N)N)NC1=O` came in with an IC50 of 1.3 nM.

With `N=C(N)NCCC[C@@H]1NC(=O)[C@@H]2CCCN2C(=O)CSC[C@@H](C(=O)O)NC(=O)[C@H](CC(=O)O)NC(=O)CNC1=O` ({CH2CO}-PRGDC-OH; thioether N-5), the IC50 turned out to be 1 nM.

For `N=C(N)NCCC[C@@H]1NC(=O)[C@H](Cc2ccc(O)cc2)NC(=O)C[S+]([O-])C[C@@H](C(=O)O)NC(=O)[C@H](CC(=O)O)NC(=O)CNC1=O` (stereo in doubt; 70B), the IC50 stood at 4.8 nM. This IC50 lies about 4.8-fold higher than the previous one.

`CC[C@@H](C)[C@H]1NC(=O)CSC[C@@H](C(=O)O)NC(=O)[C@H](CC(=O)O)NC(=O)CNC(=O)[C@H](CCCN=C(N)N)NC1=O` displayed an IC50 of 18 nM.

`CSCC[C@H]1NC(=O)CSC[C@@H](C(=O)O)NC(=O)[C@H](CC(=O)O)NC(=O)CNC(=O)[C@H](CCCNC(=N)N)NC1=O`: the IC50 is 28 nM.

With `CC(=O)NCC(=O)N[C@@H](CCCNC(=N)N)C(=O)NCC(=O)N[C@@H](CC(=O)O)C(=O)N[C@H](C(N)=O)C(C)C` (Ac-GRGDV-NH2), the IC50 came out at 434 nM.

`N=C(N)NCCC[C@@H]1NC(=O)CNC(=O)C(c2ccccc2C(F)(F)F)SC[C@@H](C(=O)O)NC(=O)[C@H](CC(=O)O)NC(=O)CNC1=O` (stereo in doubt; 20B): the IC50 came out at 2.7 nM.

`N=C(N)NCCC[C@@H]1NC(=O)[C@@H](Cc2ccc(O)cc2)NC(=O)C[S+]([O-])C[C@@H](C(=O)O)NC(=O)[C@H](CC(=O)O)NC(=O)CNC1=O` (stereo in doubt; 69A) yielded an IC50 of 7.3 nM. Compared with the last compound, the IC50 is about 2.7-fold higher.
